Measured values gathered from unrelated publications.
Each line is one published result; the experiments were not run side by side.
Target: Myosin-IIIa (MYO3A, Homo sapiens, UniProt Q8NEV4)

C=CC(=O)N1CCC(C(=O)NCC(=O)N2CCN(c3nc(-c4cnc(N)nc4C(F)F)nc(N4CCOCC4)n3)CC2)CC1
remaining binding (binding, competition with immobilised ligand; 1 µM): 100%

O=C(Nc1c[nH]nc1C(=O)NC1CCNCC1)c1cc(F)cc(F)c1
remaining binding (binding, competition with immobilised ligand; 1 µM): 94%

CN(CCCC(F)(F)F)c1nccc(-c2cnn3ncccc23)n1
remaining binding (binding; 1 µM): 78%

c1cncc(-c2cccc(Nc3nccc(NC4CCCCC4)n3)c2)c1
remaining binding (binding, competition with immobilised ligand; 10 µM): 99%

Cc1nccc(COC(=O)N2C[C@@H]3[C@@H](CNC(=O)c4ccc5[nH]nnc5c4)[C@@H]3C2)n1
remaining binding (binding, competition with immobilised ligand; 1 µM): 99%

Cc1cnn2ncc(-c3ccnc(N(C)C)n3)c2c1
remaining binding (binding; 1 µM): 100%

CS(=O)(=O)c1cc(C2(NC(=O)c3cncc4c3cnn4-c3ccc(F)cc3)CC2)ccn1
remaining binding (cell-free assay, competition with immobilised ligand; 1 µM): 85%

N[C@@H]1CCN(c2nccc(-c3cnn4ncccc34)n2)C1
remaining binding (binding; 1 µM): 100%

CCC(=O)N[C@H]1CC[C@@H](C(=O)N(C)c2ccc(-c3nc4ccccc4o3)cc2)C1
remaining binding (cell-free assay, competition with immobilised ligand; 1 µM): 100%

F[C@@H]1CCN(c2nccc(-c3cnn4ncccc34)n2)C1
remaining binding (binding; 1 µM): 93%

CCN1CCN(Cc2ccc(C(=O)Nc3ccc(C)c(Oc4ccc5c(c4)CC(=O)N5)c3)cc2C(F)(F)F)CC1
remaining binding (binding, competition with immobilised ligand; 1 µM): 100%

c1ccc(N2CCN(Cc3nc4ccccc4[nH]3)CC2)nc1
remaining binding (binding, competition with immobilised ligand; 1 µM): 100%

O=C(c1ccc(Nc2ncc(Cl)c(-c3cc4ccccc4s3)n2)cc1)N1CCC(N2CCCC2)CC1
remaining binding (binding, competition with immobilised ligand; 1 µM): 91%

COc1cnc(Nc2cccc(S(N)(=O)=O)c2)nc1N1CCN(c2ccccc2)CC1
remaining binding (binding, competition with immobilised ligand; 1 µM): 100%

C[C@@H]1CCN(c2nccc(-c3cnn4ncccc34)n2)C1
remaining binding (binding; 1 µM): 100%

Cc1c(NC(=O)c2cc(C(N)=O)nc3cc(F)ccc23)c(C(F)(F)F)nn1Cc1ccc(C#N)cc1
remaining binding (binding, competition with immobilised ligand; 1 µM): 91%

COc1ncc2cc3ccccc3nc2c1C#N
remaining binding (binding, competition with immobilised ligand; 5 µM): 100%

Cc1cnc(Nc2ccc(C(=O)N3CCC(N4CCCC4)CC3)cc2)nc1-c1cc2ccccc2s1
remaining binding (binding, competition with immobilised ligand; 1 µM): 85%

CN(C)c1nccc(-c2cnn3ncccc23)n1
remaining binding (binding; 1 µM): 100%

CN(C(=O)c1ccccc1)c1cc(N(C)c2ccc3c(c2)CCc2ccc(C(=O)NCCN4CCOCC4)cc2C3=O)ccc1F
remaining binding (cell-free assay, competition with immobilised ligand; 1 µM): 91%

O=C(c1ccc(Nc2ncc(Cl)c(-c3ccc(Cl)s3)n2)cc1)N1CCC(N2CCCC2)CC1
remaining binding (binding, competition with immobilised ligand; 1 µM): 81%
